This excerpt belongs to a sample that is enriched for hits.
HUVEC inhibit: human endothelial cell proliferation inhibition | HUVEC proliferation, CellTiter-Glo luminescence, 72 h; hits give low values | viability, % at 10 µM (by protocol) | 1.1% of 86,000 active | AID 648;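 active = viability at or below 30%; inactive = viability above 30%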;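 also: 100% = median luminescence of DMSO-only cell control wells on each plate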
bCat KO growth: beta-catenin-lacking colon tumor cell growth suppression | HCT116 beta-catenin knockout viability, CellTiter-Glo, 60 h; hits give low values | viability, % at 10 µM | 1.5% of 140,000 active;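 active = viability at or under a set limit, the compound median less 4 SD, cut at about 6% in these data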;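 also: 0% = Hyamine 1622 control at 20 µM and 100% = untreated cell control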
H69AR growth 86K: growth inhibitors of human H69AR lung tumor cells; AID 598; 6% of 85,000 active; H69AR lung tumor viability, ATP luminescence, 72 h; hits give low values; viability, % at 10 µM;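 active = viability at or below 40%; inactive = viability above 40%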;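 also: multidrug resistant small cell line overexpressing MRP-1 efflux transporter; 100% = mean luminescence of untreated control wells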
HCT116 PTEN-null: suppresses growth of cells with PTEN deletion | 1.2% of 140,000 active | HCT116 PTEN-null viability, CellTiter-Glo, 60 h; hits give low values | viability, % at 10 µM;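 active = viability at or below a set limit, 4 SD under the median of all tested compounds, cut at about 3.7% in these data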;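 also: PTEN knockout HCT116 line with beta catenin targeted HCT116 as companion control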
Fibroblast inh: blocks proliferation of human lung fibroblasts; LL 47 human lung fibroblast viability, ATP luminescence; hits give low values; 1.1% of 85,000 active; viability, % at 10 µM;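 active = viability at or below 50% in the single dose screen; inactive = viability above 50%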;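 also: compound exposure lasted 72 h before the ATP readout; 100% = median luminescence of untreated cell-only wells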
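Times – overnight cell rest, 72 h compound treatment at 37 °C · Test system – human lung fibroblast line LL 47, low passage · Amount – 1,150 cells in each well · Controls – cell-only wells, no compound · Doses – 0.1% DMSO in all compound wells · Measured by – CellTiter-Glo luminescence · Buffer or medium – IMEM plus 15% FBS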
* = called active by the depositor; / = no result given.

SMILES	HUVEC inhibit	bCat KO growth	H69AR growth 86K	HCT116 PTEN-null	Fibroblast inh
N#Cc1cc2c(nc1Cl)CCCC2	/	99.4	/	110.0	/
CC(Sc1ccc(Cl)cc1)C(=O)Nc1ccc2c(c1)OCO2 (centres undefined)	94.1	93.2	96.6	82.2	103.4
CCOC(=O)N1CCN(C(=S)Nc2ccc3nc(N4CCN(CC)CC4)cc(C)c3c2)CC1	/	69.0	/	72.0	/
O=C([C@H](Cc1ccccc1)NS(=O)(=O)c1ccc(Cl)cc1)N1CC[C@@]2(O)CCCC[C@H]2C1	81.8	68.3	46.3	48.4	101.8
CCOc1cc(CNc2ccc(O)cc2)cc(Br)c1OCc1ccccc1F	/	4.0*	/	5.2	/
COc1ccc(NS(=O)(=O)c2cccc(NC(=O)CCS(=O)(=O)c3ccccc3)c2)cc1	/	86.9	/	84.0	/
O=C(Nc1nc2ccc(SC(F)F)cc2s1)c1ccc(NS(=O)(=O)c2ccc(F)c(F)c2)cc1	/	71.6	/	58.4	/
COc1ccc(OCc2nc(N)nc(Nc3ccccc3)n2)cc1	120.0	93.7	90.5	97.8	92.8
Cc1cccc(-n2ncc3c(NCCN4CCOCC4)ncnc32)c1	88.0	76.5	80.2	89.7	94.3
O=C(N/N=C/c1ccc(OC(=O)c2ccccc2)c([N+](=O)[O-])c1)c1ccc(O)cc1	/	99.7	/	97.7	/
COc1ccccc1N(CC(=O)NC(C)(C)C)S(=O)(=O)c1cccs1	/	91.3	/	97.4	/
Cc1cccc(/C(N)=N/OC(=O)CCc2ccccc2)c1	/	87.7	/	93.3	/
COc1ccc(-c2coc3c(CN4CCCCC4)c(O)c(CN4CCCCC4)c(O)c3c2=O)cc1	84.9	1.4*	7.2*	1.6*	85.4
Cc1cc(NC(=O)/C=C/c2ccc(Cl)cc2)no1	/	83.5	/	77.1	/
COc1ccc(NC(=O)c2nc[nH]c2C(=O)Nc2ccccc2C)cc1	53.1	16.9	19.7*	15.5	66.1
O=S(=O)(Nc1cccc2nsnc12)c1ccccc1	83.5	91.4	96.7	100.2	101.2
CC(Sc1nnc(-c2cccs2)n1-c1ccccc1)C(=O)NCc1ccc2c(c1)OCO2 (centres undefined)	101.9	94.8	38.8*	94.0	103.4
COc1ccc(NC(=O)CCC(=O)N/N=C/c2ccc([N+](=O)[O-])s2)cc1	/	1.4*	/	1.1*	/
CC1=CC(C)(C)N(S(=O)(=O)c2ccc(C)cc2)c2ccccc21	63.4	17.8	28.2*	16.3	51.5
Cc1n[nH]c(C)c1S(=O)(=O)N1CCN(C(=O)c2ccco2)CC1	104.7	96.6	107.4	92.7	103.0
COc1ccccc1/C=C/C(=O)c1c2c(c(C)[nH]c1=O)CCCC2	/	5.4*	/	3.2*	/
O=S(=O)(NC1c2cccc3cccc(c23)C1Sc1ncccn1)c1ccccc1 (centres undefined)	/	50.9	/	42.8	/
Cc1ccc2c(C)nc(Nc3nc(CSc4nnnn4-c4ccccc4)cc(=O)[nH]3)nc2c1	87.7	2.7*	34.7*	3.3*	87.8
Cc1ccc2nc(-c3cccc(NS(C)(=O)=O)c3)cc(-c3ccccc3)c2c1	/	77.4	/	71.6	/
Cc1ccc(S(=O)(=O)N2CC(O)CC2C(=O)OCC(=O)c2ccccc2Cl)cc1C (centres undefined)	/	95.3	/	98.5	/
SMILES	HUVEC inhibit	bCat KO growth	H69AR growth 86K	HCT116 PTEN-null	Fibroblast inh
COc1cccc(N2CCN(c3ncnc4c3[nH]c3ccc(F)cc34)CC2C)c1 (centres undefined)	2.3*	2.0*	4.0*	1.6*	1.9*
CCOC(=O)c1ccc2ncc(C(=O)OCC)c(NCc3ccco3)c2c1	65.2	74.0	36.2*	76.5	105.1
CCC(=O)Nc1c(C#N)c2nc3ccccc3nc2n1C1CCCCC1	97.8	59.8	85.0	65.1	94.3
CCn1nc(C)c(C2C(C#N)=C(N)OC3=C2C(=O)CC(C)(C)C3)c1C (centres undefined)	/	98.5	/	102.5	/
CCn1c(/C=C/Nc2ccccc2)[n+](CC)c2cc(Cl)c(Cl)cc21	/	1.5*	/	1.3*	/
Cc1cc(C)n(-c2ccc3cccc(NS(C)(=O)=O)c3n2)n1	22.6*	3.6*	20.7*	5.2	26.3*
O=c1[nH]c(/C=C/c2ccccc2OC(F)F)nc2c1cnn2-c1ccccc1	/	40.4	/	29.3	/
Cc1cc(C)c(-n2c(C)cc(/C=C3/NC(=O)NC3=O)c2C)c(C)c1	74.4	72.4	17.1*	55.0	90.2
Cc1sc2c(=O)n3c(nc2c1C(=O)NCCCN1CCOCC1)CCCCC3	103.9	107.3	81.4	1.5*	100.8
CCc1nc2ccc(C)cc2c(C(=O)NC2CCCCC2C)c1C (centres undefined)	/	78.2	/	78.5	/
COc1ccc(NC(=O)Nc2cccc([N+](=O)[O-])c2)cc1Cl	/	5.0*	/	4.3	/
CCc1cc2c(=O)[nH]c(-c3ccccn3)nc2s1	/	2.5*	/	2.3*	/
COc1ccc(/C=N/n2cc(-c3ccc(OC)cc3)nc2N)cc1	84.3	64.0	25.1*	80.8	93.6
O=C(CN1CCOCC1)Nc1ncc(Cc2cccc(Cl)c2Cl)s1	/	80.5	/	82.5	/
CCOc1ccc2cc(C#N)c(SCC(=O)N3CCC(C)CC3)nc2c1	47.5	36.6	23.3*	44.5	78.9
O=C(Nc1nc2ccccc2s1)c1ccc(N2CCCCC2)c([N+](=O)[O-])c1	/	57.0	/	52.4	/
COc1cc(-c2nn3c(-c4ccccc4)nnc3s2)cc(OC)c1OC	80.2	4.9*	40.1	7.8	101.8
CCOC(=O)C1CCCN(C(=O)c2cc(Nc3ccc(OC)cc3)nc3ccccc23)C1 (centres undefined)	90.9	75.5	76.6	75.1	100.6
O=C(/C=C/c1ccc([N+](=O)[O-])cc1)c1cccnc1	/	1.4*	/	1.6*	/
CN(C)S(=O)(=O)c1cccc(NC(=O)CCNC(=O)c2ccccc2Cl)c1	/	93.2	/	99.0	/
CCCCN(C(=O)c1ccc(Cl)cc1)C1CC2CCC(C1)N2C (centres undefined)	87.2	93.7	35.7*	91.7	89.8
C[C@H]1CC[C@H]2C(=O)N3[C@H](c4ccccc4Br)[C@@H](C)CC[C@H]3C(=O)N2[C@@H]1c1ccccc1Br	/	2.3*	/	3.0*	/
CN(C)CCCN1C(=O)c2cccc3c([N+](=O)[O-])ccc(c23)C1=O	/	1.4*	/	1.6*	/
COC(=O)CCSc1cc(NCCOC(C)=O)c([N+](=O)[O-])c2nonc12	/	96.5	/	96.5	/
CCc1ccc(/C=C2\Oc3cc(OS(C)(=O)=O)ccc3C2=O)cc1	/	81.7	/	69.5	/
COc1ccc(Cl)cc1NC(=O)Nc1ccc(Br)cn1	97.6	75.8	37.7*	68.2	90.8
Cc1nn(-c2ccc(Cl)cc2)c2[nH]c(=O)c(CNCc3ccc4c(c3)OCO4)cc12	81.7	62.6	32.5*	62.0	88.4
O=c1cc(Nc2ccc3c(c2)OCCO3)[nH]c(=O)n1Cc1ccc(F)cc1	85.3	90.6	96.3	85.9	93.6
O=S(=O)(c1ccc2ccccc2c1)N1CCN(C(=S)Nc2ccc(F)c(Cl)c2)CC1	/	85.4	/	87.0	/
O=C(N/N=C/C(Br)=C\c1ccccc1)c1n[nH]c2c1CCC2	22.3*	3.9*	5.3*	2.2*	51.2

Assay outcomes as filed in PubChem BioAssay.
